ChEMBL document CHEMBL1154883, “Synthesis of highly functionalized barbituric acids and study of their interactions with p-glycoprotein and Mg2+--potential candidates for multi drug resistance modulation” (Eur J Med Chem, 2010)

Columns and labels:
DC3F/ADR [1] = test: Binding affinity to p-glycoprotein in chinese hamster DC3F/ADR cells assessed as increase in basal activity at 0.5 uM after 30 mins by spectrophotometric method relative to control; assay type: cell-based; details: Cricetulus griseus
Procedure, shortened: (§1)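 P-gp membrane vesicles from resistant DC-3F/ADX cells; basal MgATP hydrolysis tracked by PK/LDH-coupled NADH depletion (PEP, NADH) at 340 nm, with non-specific ATPase inhibitor in basal wells. Plate preincubated 30 min at 37 °C; vesicles 5 min, compound 5 min, then MgATP 20 min at 37 °C; read, re-read after 20 min. Triplicate; ≥30% basal change taken as interaction.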

DC3F/ADR [2] = test: Binding affinity to p-glycoprotein in chinese hamster DC3F/ADR cells assessed as increase in basal activity at 0.05 uM after 30 mins by spectrophotometric method relative to control; assay type: cell-based; details: Cricetulus griseus; procedure, shortened: as §1
DC3F/ADR [3] = test: Binding affinity to p-glycoprotein in chinese hamster DC3F/ADR cells assessed as increase in basal activity at 5 uM after 30 mins by spectrophotometric method relative to control; assay type: cell-based; details: Cricetulus griseus; procedure, shortened: as §1
[4] = Binding affinity to Mg2+ ion in HEPES buffer at pH 7.2; assay type: physicochemical

Row | SMILES | Activity (DC3F/ADR [1]) [%] | Activity (DC3F/ADR [2]) [%] | Activity (DC3F/ADR [3]) [%] | Ka [4]
1 | CN1C(=O)C(=C(Nc2ccccc2N)c2ccccc2)C(=O)N(C)C1=O | 144 | 42 | 135 | 2.41 ×10⁴ /M
2 | CN1C(=O)C(=CNc2ccccc2O)C(=O)N(C)C1=O | 114 | 42 | 95 | 5.76 ×10⁵ /M
3 | CN1C(=O)C(=C(/C=C/c2ccccc2)NNC(/C=C/c2ccccc2)=C2C(=O)N(C)C(=O)N(C)C2=O)C(=O)N(C)C1=O | 69 | 33 | 200 | 4.82 ×10⁵ /M
4 | CN1C(=O)C(=CNc2ccccc2C(=O)O)C(=O)N(C)C1=O | 83 | 35 | 100 | 3.6 ×10⁶ /M
5 | CN1C(=O)C(=CNCCNC=C2C(=O)N(C)C(=O)N(C)C2=O)C(=O)N(C)C1=O | 71 | 66 | 134 | 8.68 ×10⁵ /M
6 | CN1C(=O)C(=CNc2cc(C(=O)O)ccc2C(=O)O)C(=O)N(C)C1=O | 80 | 57 | 146 | 7.46 ×10⁵ /M
7 | CN1C(=O)C(=C(/C=C/c2ccccc2)Nc2ccccc2N)C(=O)N(C)C1=O | 112 | 44 | 133 | 2.7 ×10⁴ /M
8 | CN1C(=O)C(=CNc2cccc(N)n2)C(=O)N(C)C1=O | 81 | 44 | 92 | 2.57 ×10⁵ /M
9 | COc1ccccc1NC=C1C(=O)N(C)C(=O)N(C)C1=O | 95 | 53 | 123 | 5.79 ×10⁵ /M
10 | CN1C(=O)C(=CNc2ccccc2[N+](=O)[O-])C(=O)N(C)C1=O | 99 | 51 | 141 | 1.4 ×10⁵ /M
11 | CN1C(=O)C(=CNc2ccccc2N)C(=O)N(C)C1=O | 102 | 33 | 166 | 7.06 ×10⁵ /M
12 | CN1C(=O)C(=CNNc2ccccc2)C(=O)N(C)C1=O | 97 | 57 | 168 | 1.53 ×10⁷ /M
13 | CN1C(=O)C(=C(NNC(=C2C(=O)N(C)C(=O)N(C)C2=O)c2ccccc2)c2ccccc2)C(=O)N(C)C1=O | 100 | 66 | 166 | 1.11 ×10⁶ /M
14 | CN1C(=O)C(=C(/C=C/c2ccccc2)NCCNC(/C=C/c2ccccc2)=C2C(=O)N(C)C(=O)N(C)C2=O)C(=O)N(C)C1=O | 166 | 100 | 66 | 5.84 ×10⁵ /M
15 | CN1C(=O)C(=CNCc2ccccn2)C(=O)N(C)C1=O | 75 | 63 | 98 | 3.2 ×10⁵ /M
